Results: ChEMBL document CHEMBL3627629 (Bioorg Med Chem Lett, 2015)

Experiments:
Type in all cases: cell-based
[1] = biological target: Muscarinic acetylcholine receptor M3 (Homo sapiens, UniProt P20309); assay: Displacement of [3H]NMS from human muscarinic M3 receptor expressed in CHO cells after 2 hrs by liquid scintillation spectrometry analysis
How it was run: (§1)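 Membranes from CHO cells stably expressing recombinant human receptor: 10 µg protein/well for M1 and M5, 3 µg for M3. Incubated with 0.3 nM [3H]NMS and 1 nM–100 µM analog in 50 mM Tris-HCl pH 7.4, 2 h at 25 °C. Nonspecific binding defined with 1 µM atropine. GF/B filtration, washed three times. Ki from IC50 by Cheng-Prusoff. Three independent experiments in duplicate, mean ± SEM.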

[2] = biological target: T1, Muscarinic acetylcholine receptor M1 (Homo sapiens, UniProt P11229); assay: Displacement of [3H]NMS from human muscarinic M1 receptor expressed in CHO cells after 2 hrs by liquid scintillation spectrometry analysis; how it was run: as §1
T1 sequence (P11229 whole entry): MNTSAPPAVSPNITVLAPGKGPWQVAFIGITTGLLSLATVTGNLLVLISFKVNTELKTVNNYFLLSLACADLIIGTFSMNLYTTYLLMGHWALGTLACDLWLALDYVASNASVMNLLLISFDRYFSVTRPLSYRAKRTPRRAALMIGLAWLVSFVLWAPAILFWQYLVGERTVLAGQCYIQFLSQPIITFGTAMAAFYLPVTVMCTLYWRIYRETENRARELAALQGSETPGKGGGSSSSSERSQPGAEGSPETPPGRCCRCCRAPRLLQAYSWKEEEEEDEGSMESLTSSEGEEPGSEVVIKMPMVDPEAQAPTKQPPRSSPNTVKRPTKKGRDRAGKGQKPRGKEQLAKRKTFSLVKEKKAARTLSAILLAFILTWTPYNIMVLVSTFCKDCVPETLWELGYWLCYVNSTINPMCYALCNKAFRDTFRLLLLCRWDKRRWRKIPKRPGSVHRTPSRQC

[3] = biological target: T2, Muscarinic acetylcholine receptor M5 (Homo sapiens, UniProt P08912); assay: Displacement of [3H]NMS from human muscarinic M5 receptor expressed in CHO cells after 2 hrs by liquid scintillation spectrometry analysis; how it was run: as §1
T2 sequence (P08912 whole entry): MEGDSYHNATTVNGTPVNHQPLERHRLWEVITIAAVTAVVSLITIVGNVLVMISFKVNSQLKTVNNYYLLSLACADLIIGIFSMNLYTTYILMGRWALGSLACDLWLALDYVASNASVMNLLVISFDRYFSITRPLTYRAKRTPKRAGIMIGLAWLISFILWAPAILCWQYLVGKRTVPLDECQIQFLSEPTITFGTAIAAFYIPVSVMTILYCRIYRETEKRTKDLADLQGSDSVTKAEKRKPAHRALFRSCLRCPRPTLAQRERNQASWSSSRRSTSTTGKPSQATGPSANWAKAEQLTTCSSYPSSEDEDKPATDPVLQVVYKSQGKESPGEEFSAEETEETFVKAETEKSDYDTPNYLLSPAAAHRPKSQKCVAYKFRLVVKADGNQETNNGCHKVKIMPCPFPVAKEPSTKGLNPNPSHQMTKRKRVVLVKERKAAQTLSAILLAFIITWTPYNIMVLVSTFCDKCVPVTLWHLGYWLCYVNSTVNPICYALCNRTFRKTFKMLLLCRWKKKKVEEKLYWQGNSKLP

Sequence of Muscarinic acetylcholine receptor M3 (P20309 whole entry): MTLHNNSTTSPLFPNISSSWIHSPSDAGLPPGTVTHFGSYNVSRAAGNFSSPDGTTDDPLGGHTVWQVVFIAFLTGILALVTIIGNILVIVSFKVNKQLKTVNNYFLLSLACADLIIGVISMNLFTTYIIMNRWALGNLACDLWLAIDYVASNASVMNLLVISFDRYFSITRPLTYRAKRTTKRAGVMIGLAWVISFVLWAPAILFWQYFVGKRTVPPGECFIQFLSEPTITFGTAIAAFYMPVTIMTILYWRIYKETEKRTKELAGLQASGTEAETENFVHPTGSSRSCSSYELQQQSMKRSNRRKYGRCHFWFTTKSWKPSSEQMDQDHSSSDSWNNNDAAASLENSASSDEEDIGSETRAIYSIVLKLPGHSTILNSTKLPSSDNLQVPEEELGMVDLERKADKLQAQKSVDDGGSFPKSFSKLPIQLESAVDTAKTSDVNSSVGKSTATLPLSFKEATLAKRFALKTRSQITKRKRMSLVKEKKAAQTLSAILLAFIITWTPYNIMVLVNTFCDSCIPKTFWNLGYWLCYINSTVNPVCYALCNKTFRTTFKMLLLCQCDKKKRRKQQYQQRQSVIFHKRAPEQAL

Compound `COc1ccc(CCOC(=O)C2(c3ccccc3)CCN(C)CC2)cc1` has a Ki [1] of 0.64 µM, a Ki [2] of 1.2 µM and a Ki [3] of 0.87 µM.

`COc1ccc(CCNC(=O)NCC2(c3ccccc3)CCN(C)CC2)cc1` was tested, and the Ki [1] was 3.55 µM, the Ki [2] was 5.4 µM and the Ki [3] was 4.3 µM.

`COc1ccc(CCC(=O)OCC2(c3ccccc3)CCN(C)CC2)cc1` gave a Ki [1] of 0.37 µM, a Ki [2] of 0.67 µM and a Ki [3] of 0.38 µM.

With `COc1ccc(CCNC(=O)NCC2(c3ccccc3)CCN(C)CC2)cc1OC` the Ki [1] was > 10 µM, the Ki [2] was > 10 µM and the Ki [3] was > 10 µM.

For `COc1ccc(CCC(=O)NCC2(c3ccccc3)CCN(C)CC2)cc1OC`, the Ki [1] was > 30 µM, the Ki [2] was > 10 µM and the Ki [3] was > 10 µM.

`COc1ccc(CCNC(=O)OCC2(c3ccccc3)CCN(C)CC2)cc1OC` was tested, and the Ki [1] was 4.03 µM, the Ki [2] was 5.09 µM and the Ki [3] was 5.41 µM.

`COc1ccc(CCNC(=O)C2(c3ccccc3)CCN(C)CC2)cc1OC` was tested, and the Ki [1] was > 10 µM, the Ki [2] was > 30 µM and the Ki [3] was > 30 µM.

`COc1ccc(CCOC(=O)NCC2(c3ccccc3)CCN(C)CC2)cc1` gave a Ki [1] of 2.3 µM, a Ki [2] of 2.91 µM and a Ki [3] of 2.05 µM.

Work on `COc1ccc(CCOC(=O)C2(c3ccccc3)CCN(C)CC2)cc1OC` yielded a Ki [1] of 5.26 µM, a Ki [2] of 10.8 µM and a Ki [3] of 6.95 µM.

In the case of `COc1ccc(CCNC(=O)C2(c3ccccc3)CCN(C)CC2)cc1`, the Ki [1] is reported as 3.29 µM, the Ki [2] is reported as > 10 µM and the Ki [3] is reported as 6.97 µM.

In the case of `COc1ccc(CCC(=O)NCC2(c3ccccc3)CCN(C)CC2)cc1`, the Ki [1] is reported as 1.54 µM, the Ki [2] is reported as 3.44 µM and the Ki [3] is reported as 1.81 µM.

With `COc1ccc(CCC(=O)OCC2(c3ccccc3)CCN(C)CC2)cc1OC` the Ki [1] was 4.6 µM, the Ki [2] was 3.63 µM and the Ki [3] was 2.14 µM.
